Data published in paper PMC2674070 (Journal of immunology (Baltimore, Md. : 1950), 2009).
Ends that are not written are not given here.

What was measured:
H-2K^b = H-2K^b (Mus musculus, UniProt P01901); test: MHC peptide-binding assay, purified H-2K^b
In short: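 Radiolabelled (chloramine-T) reference peptide at 0.1-1 nM is incubated at room temperature for 2 days with purified MHC (1 µM to 1 nM), 1-3 µM human β2-microglobulin and protease inhibitors. MHC-peptide complexes are captured on plates coated with Y3 (anti-H-2K^b) antibody, and bound cpm are read by microscintillation counting. Test peptides are ≥95% pure by reverse-phase HPLC.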

H-2D^b = H-2D^b (Mus musculus, UniProt P01899); test: MHC peptide-binding assay, purified H-2D^b
Sequence of H-2D^b (P01899 25-362): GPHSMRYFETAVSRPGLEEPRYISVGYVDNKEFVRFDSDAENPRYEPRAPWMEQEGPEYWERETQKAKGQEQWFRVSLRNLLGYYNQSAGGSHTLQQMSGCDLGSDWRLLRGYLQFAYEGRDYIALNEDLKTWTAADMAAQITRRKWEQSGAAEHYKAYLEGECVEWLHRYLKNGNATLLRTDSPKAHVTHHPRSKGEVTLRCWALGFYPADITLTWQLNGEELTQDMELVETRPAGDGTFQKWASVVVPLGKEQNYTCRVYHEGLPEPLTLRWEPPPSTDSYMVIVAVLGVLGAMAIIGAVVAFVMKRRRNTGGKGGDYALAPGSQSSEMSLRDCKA
Sequence of H-2D^b (P61769 21-119, further chain): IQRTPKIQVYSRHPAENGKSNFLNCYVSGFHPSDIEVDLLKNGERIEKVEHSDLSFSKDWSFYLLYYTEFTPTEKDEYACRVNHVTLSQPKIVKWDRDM

Sequence of H-2K^b (P61769 21-119): as the sequence (P61769 21-119, further chain) above
Sequence of H-2K^b (P01901 22-369): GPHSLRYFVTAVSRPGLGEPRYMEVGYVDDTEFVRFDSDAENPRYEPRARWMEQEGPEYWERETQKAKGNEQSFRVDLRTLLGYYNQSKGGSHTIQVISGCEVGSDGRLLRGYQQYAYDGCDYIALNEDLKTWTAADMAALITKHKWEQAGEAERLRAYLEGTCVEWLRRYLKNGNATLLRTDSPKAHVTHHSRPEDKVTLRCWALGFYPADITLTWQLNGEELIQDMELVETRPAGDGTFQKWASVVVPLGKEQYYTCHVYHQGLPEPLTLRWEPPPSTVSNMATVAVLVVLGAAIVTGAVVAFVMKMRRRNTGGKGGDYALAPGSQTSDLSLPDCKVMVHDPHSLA

Row | Compound | IC50 (H-2K^b) | IC50 (H-2D^b)
1 | VSWTMKIL [Epitope E451-458] | 458 nM | < 2000 nM
2 | TAIANQATV [NS4B66-74] | < 2000 nM | 
3 | RALIFILL [Epitope M60-67] |  | < 2000 nM
4 | FSLGVLGM [NS2A8-15] | < 2000 nM | 
5 | CC(C)C[C@H](NC(=O)[C@H](CO)NC(=O)[C@@H](NC(=O)[C@H](CC(N)=O)NC(=O)[C@@H](NC(=O)[C@H](CO)NC(=O)[C@@H](N)CO)C(C)C)C(C)C)C(=O)N[C@H](C(=O)O)[C@@H](C)O [NS4B59-66] | < 2000 nM | 
6 | LAVTIMAIL [NS2A145-153] | < 2000 nM | 
7 | RMLINRFTM [NS5_237-245] | < 2000 nM | 
8 | MTMRCIGI [Epitope E-2-6] |  | < 2000 nM
